Rows were chosen to be rich in hits. Some 2.3% of all compounds tested hit in one or more screens of this group.
MEKK2mut PB1 HTS: signal of MEK5 binding to mutant human MEKK2 PB1 domain; actives 0.35% (n = 290,000); percent response, % at 10 µM; bead flow cytometry, Alexa488-MEK5 binding to MEKK2 mutant; in the data active = percent response above about 24%, passing the limit was not always enough
ABCB1 inh: inhibitors of human ABCB1 transporter, ABCG2 counter-screen; CCRF-Adr cells, JC-1 efflux, flow cytometry; inhibition, % at 6.6 µM; actives 0.067% (n = 190,000); AID 1326; P08183; in the data active = inhibition above about 40%;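 also: 0% = vehicle and 100% = reference inhibitor; higher value means more JC-1 retained so stronger ABCB1 efflux block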
MEKK2 WT-MEK5: raises or lowers MEK5 binding to wildtype human MEKK2 PB1 domain. Q9Y2U5. bead flow cytometry, Alexa488-MEK5 binding to MEKK2 WT; actives lie on both sides. binding response (% of control), % at 10 µM. actives 1.1% (n = 290,000); in the data active = binding response below about 67% or above about 130%
MEKK3 PB1 HTS: MEKK3-MEK5 PB1 interaction, increase or decrease; Q99759; bead-based flow cytometry, Alexa488-MEK5 binding to MEKK3; actives lie on both sides; 0 = blocked by unlabeled MEK5, 100 = vehicle; binding response (% of control), % at 10 µM; actives 1.4% (n = 290,000);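 active = binding response more than 3 SD above or below the average of its plate-row segment, actives on both sides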;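 also: Alexa488 bead fluorescence after subtracting the streptavidin-only scavenger bead signal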
ABCG2 inh: human ABCG2 inhibition, ABCB1 as counter-screen. inhibition, % at 6.6 µM. AID 1325. Q9UNQ0. actives 0.1% (n = 190,000). IgMXP3 cells, JC-1 efflux, flow cytometry;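 active = inhibition above 80%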;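 also: 0% = DMSO and 100% = nicardipine control wells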
Target sequence (Q9UNQ0 whole entry, looked up): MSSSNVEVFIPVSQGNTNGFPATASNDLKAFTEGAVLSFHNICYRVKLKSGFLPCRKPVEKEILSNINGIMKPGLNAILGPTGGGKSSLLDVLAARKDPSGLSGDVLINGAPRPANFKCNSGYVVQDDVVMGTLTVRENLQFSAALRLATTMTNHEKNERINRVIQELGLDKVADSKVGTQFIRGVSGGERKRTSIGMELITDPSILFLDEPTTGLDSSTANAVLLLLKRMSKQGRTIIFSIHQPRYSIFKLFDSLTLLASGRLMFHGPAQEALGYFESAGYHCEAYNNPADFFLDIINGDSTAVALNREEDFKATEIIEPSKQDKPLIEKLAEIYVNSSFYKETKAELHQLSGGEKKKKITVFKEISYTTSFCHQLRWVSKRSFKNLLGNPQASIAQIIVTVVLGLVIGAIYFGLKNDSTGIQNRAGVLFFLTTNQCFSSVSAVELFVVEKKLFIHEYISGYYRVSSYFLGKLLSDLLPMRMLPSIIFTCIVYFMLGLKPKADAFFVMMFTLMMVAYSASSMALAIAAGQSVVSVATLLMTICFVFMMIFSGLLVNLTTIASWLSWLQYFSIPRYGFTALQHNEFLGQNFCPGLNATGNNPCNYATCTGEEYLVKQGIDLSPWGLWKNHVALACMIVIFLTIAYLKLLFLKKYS
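Test system: IgMXP3 (ABCG2) plus far-red-tagged CCRF-Adr (ABCB1) cells / Amount: 3 million cells/mL in well / Reagent: JC-1 transporter substrate / Timing: 10 min compound exposure, 25 °C / Signal: flow cytometry, 530 nm JC-1 signal / Read-out: percent efflux inhibition, scaled nicardipine 100% to DMSO 0% / Benchmarks: nicardipine as high control, DMSO as low control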
MEKK2wt confirm: raises or lowers MEK5 binding to wildtype human MEKK2, retest. shares compounds with MEKK3 PB1 HTS. bead flow cytometry, Alexa488-MEK5 binding to MEKK2 WT; actives lie on both sides. binding response (% of control), % at 10 µM. actives 2.4% (n = 5,900). AID 1892; in the data active = binding response below about 16% or above about 210%; inactive = in between
MEKK2mut confirm: signal of MEK5 binding to mutant human MEKK2, retest. shares compounds with MEKK3 PB1 HTS. bead flow cytometry, Alexa488-MEK5 binding to MEKK2 mutant. percent response, % at 10 µM. actives 2% (n = 5,900); in the data active = percent response mostly above about 71%, no sharp cut-off; inactive = mostly below about 38%;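 also: higher means compound restores mutant binding toward wildtype level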
MEKK3 confirm: MEKK3-MEK5 PB1 inhibition, single concentration confirmation; bead flow cytometry, Alexa488-MEK5 binding to MEKK3; hits give low values; AID 1894; binding response (% of control), % at 10 µM; actives 1.8% (n = 5,900); shares compounds with MEKK3 PB1 HTS;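 active = binding response below 72% of control, or above a set upper limit, though filed actives all read lower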;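 also: 100% = DMSO only wells and 0% = binding blocked by excess unlabeled MEK5; lower values mean stronger disruption of MEK5 binding to MEKK3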
* hit, by the source's call; [ ] = remark or other dose.

CC(C)NCC(O)Cn1c2c(c3ccccc31)CCc1c-2cnn1-c1ccccc1 (configuration not stated) was read as MEKK2mut PB1 HTS 30*, ABCB1 inh 2, MEKK2 WT-MEK5 176*, MEKK3 PB1 HTS 110, ABCG2 inh 3, MEKK2wt confirm 149, MEKK2mut confirm 25 and MEKK3 confirm 106.
For CCC(C)[C@H](NS(=O)(=O)c1ccc(C)cc1)C(=O)N1CCC(C(=O)N2CCC(C(=O)OC)CC2)CC1 (some centres not stated) the results were MEKK2mut PB1 HTS 0, MEKK2 WT-MEK5 95 and MEKK3 PB1 HTS 96.
COc1ccc(/C=C(\C#N)c2nc3ccccc3[nH]2)cc1O was read as MEKK2mut PB1 HTS -3, MEKK2 WT-MEK5 98 and MEKK3 PB1 HTS 98.
For COc1ccc(N2CCN(CCC(O)c3ccc4ccccc4c3)CC2)cc1 (configuration not stated) the results were MEKK2mut PB1 HTS 3, MEKK2 WT-MEK5 109 and MEKK3 PB1 HTS 104.
`COc1cc(NC(=O)CN(C)Cc2cccc(F)c2)c(C)cc1[N+](=O)[O-]` gave MEKK2mut PB1 HTS 0, ABCB1 inh 1, MEKK2 WT-MEK5 112, MEKK3 PB1 HTS 128*, ABCG2 inh 4, MEKK2wt confirm 104, MEKK2mut confirm -2 and MEKK3 confirm 104.
For COc1ccc(-n2nc3c(N)n[nH]c3cc2=O)cc1 the results were MEKK2mut PB1 HTS -15, ABCB1 inh 0, MEKK2 WT-MEK5 71, MEKK3 PB1 HTS 67*[inhibitor], ABCG2 inh 0, MEKK2wt confirm 70, MEKK2mut confirm -6 and MEKK3 confirm 68*.
For COC(=O)c1ccc(OC(=O)c2cccnc2)cc1 the results were MEKK2mut PB1 HTS 0, ABCB1 inh 0, MEKK2 WT-MEK5 106, MEKK3 PB1 HTS 128*, ABCG2 inh 0, MEKK2wt confirm 97, MEKK2mut confirm -7 and MEKK3 confirm 95.
COc1cccc(NC(=S)N2CCN(c3ccc([N+](=O)[O-])cc3)CC2)c1 was read as MEKK2mut PB1 HTS -16, ABCB1 inh 0, MEKK2 WT-MEK5 60*[inhibitor], MEKK3 PB1 HTS 60*[inhibitor], ABCG2 inh 14, MEKK2wt confirm 99, MEKK2mut confirm -2 and MEKK3 confirm 100.
Screening Cc1cc(C)c(C#N)c(N2CCCC2)n1 returned ABCB1 inh 0 and ABCG2 inh 4.
For O=C(NCCc1ccccc1)C(=O)NCC1CCCO1 (configuration not stated) the results were MEKK2mut PB1 HTS -21, MEKK2 WT-MEK5 17*[inhibitor], MEKK3 PB1 HTS 12*[inhibitor], MEKK2wt confirm 98, MEKK2mut confirm -1 and MEKK3 confirm 101.
Screening COc1cc(O)c(C(CCN2CCOCC2)c2ccc3c(c2)OCO3)c(OC)c1 (configuration not stated) returned MEKK2mut PB1 HTS 1, MEKK2 WT-MEK5 90 and MEKK3 PB1 HTS 92.
For CCOc1ccc(N(CC(=O)N2CCN(Cc3ccccc3)CC2)S(C)(=O)=O)cc1 the results were MEKK2mut PB1 HTS 1, MEKK2 WT-MEK5 101 and MEKK3 PB1 HTS 101.
`Cc1cc(OCC(=O)NC(C)(C)C)ccc1Cl` gave MEKK2mut PB1 HTS 1, ABCB1 inh 0, MEKK2 WT-MEK5 105, MEKK3 PB1 HTS 128*, ABCG2 inh 12, MEKK2wt confirm 99, MEKK2mut confirm 3 and MEKK3 confirm 103.
For Cc1ccc(SCCNC(=O)/C=C/c2ccc([N+](=O)[O-])cc2)cc1 the results were MEKK2mut PB1 HTS -7, MEKK2 WT-MEK5 1.0*[inhibitor], MEKK3 PB1 HTS 0.0*[inhibitor], MEKK2wt confirm 99, MEKK2mut confirm 3 and MEKK3 confirm 102.

Assay outcomes (PubChem)
